One assay concerns DLD-1 cells. The assay can be described thus: Pan-RAS siRNA knockdown and viability. The following applies: si-panRAS vs non-targeting siRNA, 24 h, CellTiter-Glo. The assay is classed as cell-based, human. In a few lines: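 DLD-1 cells reverse-transfected in 6-well plates with siRNA pools against HRAS, KRAS and NRAS, or a non-targeting pool. Cells then re-suspended in serum-free RPMI and seeded at 10,000 cells/well in 384-well plates overnight. Dilution series added from 10× stocks in serum-free Opti-mem; 24 h incubation; viability by CellTiter-Glo.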
A general note: Cellular ATP, detected with luciferase, serves as a proxy for viable cell number.

For assay [1], the system named is BRAF^V600E-CAAX-expressing MEF cells. The assay can be described thus: Viability assay in mouse embryo fibroblasts. The assay is classed as cell-based. The following applies: compared with Kras^lox/lox MEFs.

Each structure is given as a SMILES string. Residues, ends and D or L forms follow the SMILES beside them. *: point of attachment. Cbz = O=C(OCc1ccccc1)*

On to `CC(C)C[C@@H](C=O)NC(=O)[C@H](CC(C)C)NC(=O)[C@H](CC(C)C)NC(=O)OCc1ccccc1` [MG132, reference compound] (Cbz-Leu-Leu-Leu-aldehyde), for which the “effect of combined HRAS, NRAS and KRAS knockdown on compound lethality” value in the assay with DLD-1 cells was “did not sensitize”. Take `CCCS(=O)(=O)Nc1ccc(F)c(C(=O)c2c[nH]c3ncc(-c4ccc(Cl)cc4)cc23)c1F` [vemurafenib, reference compound]: the “sensitivity of BRAF^V600E-CAAX-expressing cells” value in assay [1] is listed as “more sensitive”.

The values are drawn from publication PMC5362268 (Cell, 2017).
